≈ marks a conversion by molar mass, not a printed value. Calls of active or inactive are those of the source. No cut-off for these calls is given here.
Experiments:
[1] = test system: Salmonella typhimurium; test: Genotoxicity in Salmonella typhimurium by Ames test; assay type: toxicity; details: salmonella enterica subsp. enterica serovar typhimurium
[2] = molecular target: T1, JAK1/TYK2 (Homo sapiens) (UniProt P23458+P29597)
[3] = molecular target: Tyrosine-protein kinase ABL1 (Homo sapiens) (UniProt P00519); test: Inhibition of recombinant human Abl kinase expressed in insect cells at 10 uM using Ulight-TK peptide substrate after 30 mins by LANCE method
How it was run: (§1)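 Single-point screen at 10 μM within a broad panel of radioligand binding and enzyme inhibition assays covering receptors, transporters, enzymes and ion channels.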

[4] = molecular target: JAK3/JAK1 (Homo sapiens) (UniProt P52333+P23458)
[5] = Plasma protein binding in dog at 0.1 mg/kg, iv administered as 30 mins infusion; assay type: ADME, organism-based, Canis lupus familiaris; details: read-out: PPB
[6] = test system: Mus musculus; test: In vivo receptor occupancy at JAK1 in Balb/c mouse lungs at 10 to 100 ug, it measured after 4 hrs; assay type: functional, organism-based
How it was run: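 JAK1 target occupancy in mouse lung measured over time after i.t. administration of 10 μg or 100 μg.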

[7] = test system: Canis familiaris; test: Toxicity in iv dosed dog for 7 days; assay type: organism-based, Canis lupus familiaris; details: in vivo, 168 h
How it was run: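 Exploratory 7-day intravenous toxicology studies in rat and dog; margins expressed over total plasma AUC relative to projected exposure at a 200 μg human lung dose.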

[8] = Chemical stability in pH 8 solution at 40 degC up to 6 weeks; assay type: physicochemical; details: buffer, pH 8, 1008 h
[9] = Thermodynamic solubility of the compound in pH 7.4 water buffer using crystalline solid sample; assay type: physicochemical; details: read-out: Therm_solubility
How it was run: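 Thermodynamic solubility measured from crystalline solid in water buffered at pH 7.4.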

[10] = molecular target: Tyrosine-protein kinase Lck (Homo sapiens) (UniProt P06239); test: Inhibition of recombinant human Lck kinase expressed in insect Sf21 cells at 10 uM using Ulight-Poly GAT[EAY(1:1:1)]n as substrate after 10 mins by LANCE assay; how it was run: as §1
[11] = test system: Canis familiaris; test: Intrinsic clearance in dog at 0.1 mg/kg, iv administered as 30 mins infusion; assay type: ADME, organism-based, Canis lupus familiaris; details: in vivo, 0.5 h
[12] = test system: Mus musculus; test: In vivo inhibition of JAK1/JAK2 in […] dosed Balb/c mouse assessed as inhibition of IL-6 induced STAT3 phosphorylation in lungs pretreated for 15 mins followed by IL-6 stimulation measured after 30 mins by ELISA; assay type: functional
How it was run: (§2)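 Intratracheal dosing in mouse, then IL-6 given i.t.; phosphorylated STAT3 quantified in lung. Percent inhibition ± 95% CI from the difference in geometric means between vehicle/IL-6 and vehicle/saline groups; N = 6.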

[13] = Chemical stability in pH 8 solution at 40 degC after 1 to 2 days; assay type: physicochemical; details: buffer
How it was run: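 Hydrolytic stability followed over 1–2 days at pH 8.0 and 40 °C; percent degradation recorded.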

[14] = test system: Mus musculus; test: In vivo inhibition of JAK2 homodimer in Balb/c mouse assessed as inhibition of GM-CSF induced STAT5 phosphorylation in blood at 100 ug, it for 12 consecutive days; assay type: functional
How it was run: (§3)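 After i.t. dosing in mouse, GM-CSF-induced phosphorylated STAT5 measured in blood; percent inhibition ± 95% CI from geometric means versus vehicle groups; N = 3.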

[15] = test system: Rattus norvegicus; test: Intrinsic clearance in rat at 0.5 mg/kg, iv; assay type: ADME, organism-based; details: in vivo
[16] = Chemical stability at room temperature up to 6 weeks; assay type: physicochemical; details: 1008 h
How it was run: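 Crystalline solid stored at room temperature and at 40 °C/75% relative humidity for up to 6 weeks; chemical stability assessed.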

[17] = test system: Mus musculus; test: In vivo inhibition of JAK2 homodimer in Balb/c mouse assessed as inhibition of GM-CSF induced STAT5 phosphorylation in blood at 10 ug, it for 12 consecutive days; assay type: functional, organism-based; how it was run: as §3
[18] = test system: Canis familiaris; test: Unbound clearance in dog at 0.1 mg/kg, iv administered as 30 mins infusion; assay type: ADME, organism-based, Canis lupus familiaris; details: in vivo, 0.5 h
[19] = Plasma protein binding in rat at 0.5 mg/kg, iv; assay type: ADME, organism-based; details: read-out: PPB
[20] = molecular target: JAK2/JAK1 (Homo sapiens) (UniProt P23458+O60674)
[21] = test system: Mus musculus; test: In vivo inhibition of JAK1/JAK2 in Balb/c mouse assessed as inhibition of IL-6 induced STAT3 phosphorylation in lungs at 10 ug, it pretreated for 15 mins followed by IL-6 stimulation measured after 30 mins by ELISA relative to control; assay type: functional; how it was run: as §2
[22] = molecular target: Vascular endothelial growth factor receptor 2 (Homo sapiens) (UniProt P35968); test: Inhibition of recombinant human KDR kinase expressed in insect Sf21 cells at 10 uM using Ulight-CAGAGAIETDKEYYTVKD as substrate after 60 mins by LANCE assay; how it was run: as §1
[23] = molecular target: hERG (KCNH2) (Homo sapiens, UniProt Q12809); test: Inhibition of human ERG at 1 uM
How it was run: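 hERG potassium current measured with compound at 1 μM.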

[24] = test system: Mus musculus; test: Effect on nerve activation in mouse up to 2 mg inhalation administered as micelle vehicle to delta fiber sensory nerve preparation; details: in vivo, inhaled_or_intranasal
How it was run: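 Mouse A delta fiber sensory nerve preparation given up to 2 mg in 400 μL of micelle vehicle; nerve activation recorded.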

[25] = Chemical stability in lactose using micronized sample up to 4 weeks; assay type: physicochemical; details: 672 h
How it was run: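 Jet-milled (micronized, ~2 μm) material blended with lactose and monitored for chemical and physical stability for up to 4 weeks.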

[26] = molecular target: T1, JAK1/TYK2 (Homo sapiens); remark: listed apart in the source
[27] = molecular target: Tyrosine-protein kinase JAK2 (Homo sapiens, UniProt O60674); test: Inhibition of JAK2 homodimer in human whole blood assessed as inhibition of GM-CSF induced STAT5 phosphorylation preincubated for 45 mins followed by GM-CSF addition and measured after 20 mins by flow cytometric analysis
Sequence of Tyrosine-protein kinase JAK2 (O60674 whole entry): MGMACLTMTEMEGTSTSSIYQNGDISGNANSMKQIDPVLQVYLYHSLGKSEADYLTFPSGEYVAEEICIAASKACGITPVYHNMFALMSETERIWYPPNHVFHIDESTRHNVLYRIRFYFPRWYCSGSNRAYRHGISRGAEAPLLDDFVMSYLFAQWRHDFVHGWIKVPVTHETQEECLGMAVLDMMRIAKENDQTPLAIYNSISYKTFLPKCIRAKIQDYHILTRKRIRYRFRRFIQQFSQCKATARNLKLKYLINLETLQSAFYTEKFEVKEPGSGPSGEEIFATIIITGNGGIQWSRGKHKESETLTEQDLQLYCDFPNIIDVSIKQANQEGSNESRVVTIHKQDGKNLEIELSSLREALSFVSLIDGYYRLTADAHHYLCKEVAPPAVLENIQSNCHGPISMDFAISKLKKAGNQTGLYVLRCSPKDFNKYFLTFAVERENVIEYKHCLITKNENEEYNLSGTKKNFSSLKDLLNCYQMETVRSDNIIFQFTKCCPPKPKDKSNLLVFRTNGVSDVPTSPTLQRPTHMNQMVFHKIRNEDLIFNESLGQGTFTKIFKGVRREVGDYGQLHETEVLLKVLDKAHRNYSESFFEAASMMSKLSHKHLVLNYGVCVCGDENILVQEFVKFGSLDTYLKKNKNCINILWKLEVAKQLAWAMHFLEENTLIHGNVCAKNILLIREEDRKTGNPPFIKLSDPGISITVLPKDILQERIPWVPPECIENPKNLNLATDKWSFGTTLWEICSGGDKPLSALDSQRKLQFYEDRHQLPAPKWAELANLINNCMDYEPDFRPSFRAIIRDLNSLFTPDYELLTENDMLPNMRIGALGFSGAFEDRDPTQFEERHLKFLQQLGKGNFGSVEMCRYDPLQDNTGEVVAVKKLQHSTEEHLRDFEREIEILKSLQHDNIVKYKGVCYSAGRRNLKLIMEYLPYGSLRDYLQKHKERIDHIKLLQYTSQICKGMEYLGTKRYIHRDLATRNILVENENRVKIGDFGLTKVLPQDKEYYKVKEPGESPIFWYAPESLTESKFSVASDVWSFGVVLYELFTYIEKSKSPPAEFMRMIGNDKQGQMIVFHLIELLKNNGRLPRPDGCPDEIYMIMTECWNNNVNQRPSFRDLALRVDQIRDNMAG

Sequence of hERG (KCNH2) (Q12809 whole entry): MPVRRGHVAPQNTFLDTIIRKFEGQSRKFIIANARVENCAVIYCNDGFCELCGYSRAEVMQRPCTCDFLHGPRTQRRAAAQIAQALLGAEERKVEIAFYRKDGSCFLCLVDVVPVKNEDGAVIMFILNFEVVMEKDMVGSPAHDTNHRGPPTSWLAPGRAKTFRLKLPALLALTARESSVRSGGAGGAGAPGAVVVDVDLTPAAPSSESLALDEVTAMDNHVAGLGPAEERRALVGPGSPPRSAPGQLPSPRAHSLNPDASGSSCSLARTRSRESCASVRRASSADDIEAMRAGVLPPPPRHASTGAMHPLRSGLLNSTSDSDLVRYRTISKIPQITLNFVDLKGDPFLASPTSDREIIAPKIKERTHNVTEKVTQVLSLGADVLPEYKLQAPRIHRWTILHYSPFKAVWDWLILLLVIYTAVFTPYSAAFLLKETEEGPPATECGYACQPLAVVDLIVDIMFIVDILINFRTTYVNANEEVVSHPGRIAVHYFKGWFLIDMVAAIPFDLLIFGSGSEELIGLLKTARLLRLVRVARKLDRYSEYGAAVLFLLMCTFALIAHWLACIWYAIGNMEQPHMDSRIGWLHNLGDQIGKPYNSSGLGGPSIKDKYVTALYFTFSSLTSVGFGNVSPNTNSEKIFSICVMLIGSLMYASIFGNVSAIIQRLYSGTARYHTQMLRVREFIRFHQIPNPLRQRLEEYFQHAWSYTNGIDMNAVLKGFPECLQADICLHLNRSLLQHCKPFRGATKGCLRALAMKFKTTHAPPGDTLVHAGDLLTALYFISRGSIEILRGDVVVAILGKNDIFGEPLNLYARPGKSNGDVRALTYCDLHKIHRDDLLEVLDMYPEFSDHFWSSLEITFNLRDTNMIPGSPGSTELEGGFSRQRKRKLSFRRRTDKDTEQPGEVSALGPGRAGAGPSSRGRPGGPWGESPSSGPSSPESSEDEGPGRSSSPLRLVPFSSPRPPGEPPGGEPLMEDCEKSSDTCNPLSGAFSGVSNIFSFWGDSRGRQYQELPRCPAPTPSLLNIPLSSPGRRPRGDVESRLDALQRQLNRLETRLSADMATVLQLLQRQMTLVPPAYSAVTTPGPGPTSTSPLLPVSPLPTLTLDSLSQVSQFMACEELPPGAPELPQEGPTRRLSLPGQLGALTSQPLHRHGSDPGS
Sequence of Tyrosine-protein kinase Lck (Homo sapiens) (P06239 2-509 limits assumed): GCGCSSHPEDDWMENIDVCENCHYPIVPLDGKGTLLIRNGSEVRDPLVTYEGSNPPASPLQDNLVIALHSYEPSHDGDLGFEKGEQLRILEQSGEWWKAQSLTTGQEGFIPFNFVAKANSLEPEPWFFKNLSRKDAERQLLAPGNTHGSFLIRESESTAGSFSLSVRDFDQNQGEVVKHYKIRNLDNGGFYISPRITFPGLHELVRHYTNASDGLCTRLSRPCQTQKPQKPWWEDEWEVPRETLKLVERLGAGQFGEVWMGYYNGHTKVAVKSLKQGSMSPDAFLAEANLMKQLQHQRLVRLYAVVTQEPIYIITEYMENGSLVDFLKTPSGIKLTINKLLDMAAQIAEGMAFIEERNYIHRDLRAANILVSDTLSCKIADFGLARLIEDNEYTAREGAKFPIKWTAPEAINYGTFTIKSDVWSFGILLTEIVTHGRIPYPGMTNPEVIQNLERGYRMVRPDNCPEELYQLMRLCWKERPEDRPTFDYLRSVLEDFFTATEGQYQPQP
Sequence of Vascular endothelial growth factor receptor 2 (Homo sapiens) (P35968 whole entry): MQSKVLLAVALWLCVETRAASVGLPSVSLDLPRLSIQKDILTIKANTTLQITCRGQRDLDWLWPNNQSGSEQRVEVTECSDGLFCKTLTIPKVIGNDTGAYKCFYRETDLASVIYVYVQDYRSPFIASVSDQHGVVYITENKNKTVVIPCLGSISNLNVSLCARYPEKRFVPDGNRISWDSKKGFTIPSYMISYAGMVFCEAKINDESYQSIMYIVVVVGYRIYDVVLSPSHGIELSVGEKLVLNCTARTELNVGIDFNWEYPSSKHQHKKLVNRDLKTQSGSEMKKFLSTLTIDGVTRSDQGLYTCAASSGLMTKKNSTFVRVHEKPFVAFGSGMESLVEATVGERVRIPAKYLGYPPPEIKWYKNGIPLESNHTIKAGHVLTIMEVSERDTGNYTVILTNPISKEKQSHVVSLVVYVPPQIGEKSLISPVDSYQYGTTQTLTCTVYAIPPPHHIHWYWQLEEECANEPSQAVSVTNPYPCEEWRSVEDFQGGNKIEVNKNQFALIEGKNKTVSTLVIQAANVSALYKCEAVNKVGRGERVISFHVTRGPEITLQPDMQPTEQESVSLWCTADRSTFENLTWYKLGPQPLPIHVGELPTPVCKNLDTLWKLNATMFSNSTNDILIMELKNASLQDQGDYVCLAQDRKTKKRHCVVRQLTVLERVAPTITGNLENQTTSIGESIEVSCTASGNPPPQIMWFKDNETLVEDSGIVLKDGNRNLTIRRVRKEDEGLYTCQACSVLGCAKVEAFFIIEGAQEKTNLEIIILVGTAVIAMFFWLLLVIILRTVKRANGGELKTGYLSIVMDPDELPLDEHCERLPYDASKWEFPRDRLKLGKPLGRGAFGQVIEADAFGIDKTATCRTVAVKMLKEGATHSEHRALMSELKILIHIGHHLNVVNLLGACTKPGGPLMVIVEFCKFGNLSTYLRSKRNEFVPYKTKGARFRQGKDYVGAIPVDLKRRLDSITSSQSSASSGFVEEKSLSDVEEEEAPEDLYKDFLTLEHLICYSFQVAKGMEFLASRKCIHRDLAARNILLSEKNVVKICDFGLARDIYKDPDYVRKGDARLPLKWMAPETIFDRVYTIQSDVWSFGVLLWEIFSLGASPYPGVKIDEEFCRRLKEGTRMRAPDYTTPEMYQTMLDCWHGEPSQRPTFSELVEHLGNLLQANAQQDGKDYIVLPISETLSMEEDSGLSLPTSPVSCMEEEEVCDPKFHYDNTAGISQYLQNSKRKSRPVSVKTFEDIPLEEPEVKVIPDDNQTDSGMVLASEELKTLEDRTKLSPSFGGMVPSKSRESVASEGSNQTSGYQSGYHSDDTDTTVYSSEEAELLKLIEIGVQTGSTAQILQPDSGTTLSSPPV

Q: What does the source list for `CCc1cc(O)c(F)cc1-c1ccc2c(-c3nc4c([nH]3)CCN(C(=O)c3cnc(N5CCCCC5)cn3)C4)n[nH]c2c1`?
A: Activity [1]: Non-Toxic; fIC50 [2]: 4.2 nM; inhibition [3]: > 50%; fIC50 [4]: 1.8 nM; fraction unbound at 0.5 h [5]: ≤ 0.001; Activity [6]: Active; Activity [7]: Non-Toxic; Stability [8]: Stable; solubility thermodynamic [9]: 0.5 µM (≈ 0.283 µg/mL); inhibition [10]: > 50%; CL [11]: 18 mL/min/kg; ED50 [12]: 3 µg; inhibition [12]: Dose-dependent effect; Stability [13]: Stable; inhibition (INH) [14]: <50%; CL [15]: 48 mL/min/kg; Stability [16]: Stable; inhibition [17]: inactive; CL free [18]: > 18000 mL/min/kg; fraction unbound [19]: ≤ 0.001; fIC50 [20]: 2.1 nM; inhibition (INH) [21]: 100%; inhibition [22]: > 50%; inhibition at 1 µM [23]: < 1%; Activity [24]: Non-Toxic; Stability [25]: Stable; fIC50 [26]: 0.62 nM; IC50 [27]: 5.2 µM
